Screens deposited in PubChem by Sanford-Burnham Center for Chemical Genomics.
UBC13 polyUb = UBC13 polyubiquitin chain formation inhibitors, primary screen, biochemical, TR-FRET, uHTS. Ubiquitin-conjugating enzyme E2 N (Homo sapiens), P61088. inhibition, % at 20 µM. 330,000 tested, 0.47% active. AID 485273, 2010; in the data active = inhibition above about 45%, passing the limit was not always enough
Apaf-1 inh = inhibitors of human Apaf-1 apoptosome, primary screen, biochemical, DEVD-Rh110 fluorescence, uHTS; Apoptotic protease-activating factor 1 (Homo sapiens), O14727; reconstituted apoptosome caspase-3 activity; inhibition, % at 20 µM; 330,000 tested, 0.71% active; active = inhibition of at least 40% at 20 µM
Target sequence (O14727 whole entry, looked up): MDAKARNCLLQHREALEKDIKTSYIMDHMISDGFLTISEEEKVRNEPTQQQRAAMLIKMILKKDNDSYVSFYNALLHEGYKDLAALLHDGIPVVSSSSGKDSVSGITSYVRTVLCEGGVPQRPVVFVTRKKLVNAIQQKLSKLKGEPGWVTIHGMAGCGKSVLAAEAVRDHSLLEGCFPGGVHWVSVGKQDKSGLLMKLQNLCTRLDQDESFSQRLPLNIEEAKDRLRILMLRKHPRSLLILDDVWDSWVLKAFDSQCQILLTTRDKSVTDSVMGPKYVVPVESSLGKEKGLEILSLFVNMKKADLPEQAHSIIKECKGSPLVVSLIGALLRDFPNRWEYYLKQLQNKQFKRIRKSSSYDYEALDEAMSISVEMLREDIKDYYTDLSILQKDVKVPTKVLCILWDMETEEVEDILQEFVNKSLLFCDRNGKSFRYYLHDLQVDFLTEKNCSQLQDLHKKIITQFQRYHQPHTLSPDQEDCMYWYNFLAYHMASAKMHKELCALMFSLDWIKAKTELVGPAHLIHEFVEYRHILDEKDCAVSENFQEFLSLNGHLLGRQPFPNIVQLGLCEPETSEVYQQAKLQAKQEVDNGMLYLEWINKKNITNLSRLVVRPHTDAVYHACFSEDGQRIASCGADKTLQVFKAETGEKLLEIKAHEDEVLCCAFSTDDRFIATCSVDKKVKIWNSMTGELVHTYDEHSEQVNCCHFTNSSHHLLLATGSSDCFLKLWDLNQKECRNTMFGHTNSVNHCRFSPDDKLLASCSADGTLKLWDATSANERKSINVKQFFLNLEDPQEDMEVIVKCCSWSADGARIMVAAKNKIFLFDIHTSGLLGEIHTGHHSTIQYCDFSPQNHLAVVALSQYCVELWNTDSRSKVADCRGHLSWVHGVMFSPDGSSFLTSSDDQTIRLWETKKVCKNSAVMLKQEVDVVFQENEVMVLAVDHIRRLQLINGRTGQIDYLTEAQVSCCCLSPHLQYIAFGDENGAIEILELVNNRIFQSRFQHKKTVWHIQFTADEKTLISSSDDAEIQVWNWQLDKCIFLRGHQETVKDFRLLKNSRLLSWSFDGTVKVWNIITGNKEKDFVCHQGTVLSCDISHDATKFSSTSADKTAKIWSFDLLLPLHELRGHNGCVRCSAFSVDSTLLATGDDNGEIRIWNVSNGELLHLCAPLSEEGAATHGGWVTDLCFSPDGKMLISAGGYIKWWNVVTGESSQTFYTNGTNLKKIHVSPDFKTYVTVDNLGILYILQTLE
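Material: biochemical Apaf-1 apoptosome reconstitution. Medium: Hepes buffer, pH 7.5. Also added: cytochrome c activation, bis-DEVD rhodamine 110 substrate. Timing: 30 min compound preincubation, 50 min activation, room temperature. Measured by: rhodamine 110 fluorescence at Ex 480/Em 540 nm.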
SENP6 inh = SENP6 protease inhibitors, primary screen, biochemical, luminescence, uHTS | Recombinant SENP6 catalytic domain, aminoluciferin luminescence | Sentrin-specific protease 6 (Homo sapiens), Q9GZR1 | inhibition, % at 10 µM | 330,000 tested, 1.8% active;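 active = inhibition above about 50% at the single tested dose, limit read from the data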
SENP8 block-1 = human SENP8 protease inhibitors, primary screen, biochemical, fluorescence, Nedd8 protein substrate, uHTS. 360,000 tested, 0.64% active. inhibition, % at 20 µM. recombinant SENP8; in the data active = inhibition mostly above about 40%, no sharp cut-off; inactive = mostly below about 27%
SENP8 block-2 = SENP8 protease inhibitors, primary screen, biochemical, luminescence; Sentrin-specific protease 8 (Homo sapiens), Q96LD8; purified SENP8, Z-RLRGG-aminoluciferin cleavage; inhibition, % at 10 µM; 330,000 tested, 1.2% active; AID 2540, 2010; in the data active = inhibition above about 50%
SENP7 block = SENP7 protease inhibitors, primary screen, biochemical, luminescence, uHTS; Sentrin-specific protease 7 (Homo sapiens), Q9BQF6; 330,000 tested, 1.5% active; inhibition, % at 5 µM; recombinant SENP7, Z-RLRGG-aminoluciferin luminescence, 40 min; AID 434973, 2010;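 active = inhibition above about 50% at the single test dose, limit read from the data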
Casp3 counter = CASP3 inhibitor validation, counterassay for project on UBE2N polyubiquitination blockers, biochemical, one dose; shares compounds with UBC13 polyUb; Recombinant caspase-3, Caspase-Glo 3/7 luminescence, 60 min; inhibition, % at 20 µM; 1,400 tested, 4% active;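 active = mean inhibition across replicates above about 26%, limit read from the data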
UBC13 confirm = UBC13 polyubiquitination inhibitors, single-point retest, confirmation, biochemical, TR-FRET, single concentration | shares compounds with UBC13 polyUb | inhibition, % at 10 µM | 1,400 tested, 68% active | AID 488859, 2010; in the data active = inhibition above about 45%
Each line names hits and unclear results; the compound was inactive in the other large screens (follow-up assays come after a bar, where shown). Only some compounds are listed: those with a hit (about 3.1% of all), similar ones and a draw of the others.

COc1ccc(OCCCC(=O)Nc2ccc(S(=O)(=O)N3CCOCC3)cc2)cc1	UBC13 polyUb 58 | Casp3 counter inactive | UBC13 confirm 55
CCCC(=O)Nc1nnc([C@H]2C[C@H](O)[C@@H](CO)O2)s1	none (no result: UBC13 polyUb, Apaf-1 inh, SENP6 inh, SENP8 block-2, SENP7 block)
COCCCNC(=O)c1ccc2c(=O)n(Cc3ccc(Cl)cc3)c(=S)[nH]c2c1	none
O=S(c1ccccc1O)S(=O)c1ccccc1O (stereo not drawn)	none (no result: UBC13 polyUb, Apaf-1 inh, SENP6 inh, SENP8 block-2, SENP7 block)
CCC(=O)N[C@@H]1C=C[C@@H](CC(=O)NCc2ccccc2F)O[C@@H]1CO	none (no result: UBC13 polyUb, Apaf-1 inh, SENP6 inh, SENP8 block-2, SENP7 block)
COc1cc(CCCN2C(N)=NC[C@@H]2c2ccccc2)cc(OC)c1OC	none
CN(Cc1ccco1)C(=O)[C@H](Cc1ccccc1)NC(=O)CC[C@H]1O[C@@H](n2ccc(=O)[nH]c2=O)[C@H](O)[C@@H]1O	none (no result: UBC13 polyUb, Apaf-1 inh, SENP6 inh, SENP8 block-2, SENP7 block)
Cc1nc(N)sc1C(=O)OCC(C)C	UBC13 polyUb 56 | Casp3 counter inactive | UBC13 confirm inactive
COc1cc2[nH]c(=S)nc(Nc3ccc(NC(C)=O)cc3)c2cc1OC	UBC13 polyUb 46.3 | Casp3 counter inactive | UBC13 confirm 47.8
CCCCN1C(=N)N([C@@H](CCC)CN2CCC[C@H]2CN2C(N)=NC[C@H]2CC(C)C)C[C@H]1Cc1ccccc1	UBC13 polyUb 51 | Casp3 counter inactive | UBC13 confirm inactive
C#CCOCCOCCOCCNc1nc(N2CCN(C(=O)CCCCCCCCCCNC(=O)[C@@H](CCC(=O)O)n3cc(CCCCCN)nn3)CC2)nc(N2CCN(C(=O)CCCCCCCCCCNC(=O)[C@H](CO)n3cc(CCCCCN)nn3)CC2)n1	UBC13 polyUb 102, Apaf-1 inh 54 | Casp3 counter inactive | UBC13 confirm 74
CCOc1ccc(C(=O)C(C)OC(=O)c2nc(Cl)ccc2Cl)cc1 (stereo not drawn)	UBC13 polyUb 47.0 | Casp3 counter inactive | UBC13 confirm 72.4
OC(c1ccc(F)cc1)c1nc(-c2cc3ccccc3o2)cs1 (stereo not drawn)	none (no result: UBC13 polyUb, Apaf-1 inh, SENP6 inh, SENP8 block-2, SENP7 block)
CSCCC(NC(=O)c1ccccc1Cl)C(=O)NNC(=O)c1csc(N2CCOCC2)n1 (stereo not drawn)	UBC13 polyUb 50 | Casp3 counter inactive | UBC13 confirm 57
Cc1cccc2c1c(N=NC(N)=S)c(O)n2C1OC(CO)C(O)C(O)C1O (stereo not drawn)	UBC13 polyUb 67.3 | Casp3 counter inactive | UBC13 confirm 96.9
COC(=O)[C@@]12C[C@@H](CC(=O)NCc3cccc(C(F)(F)F)c3)C(=O)N(CCc3ccc(OC)c(OC)c3)C1=CCC(C)(C)C2	none (no result: UBC13 polyUb, Apaf-1 inh, SENP6 inh, SENP8 block-2, SENP7 block)
C#CCOCCOCCOCCNc1nc(N2CCN(C(=O)[C@H]([C@@H](C)CC)n3cc(CCC(=O)O)nn3)CC2)nc(N2CCN(C(=O)[C@H](CCCCN)n3cc(CCC(=O)O)nn3)CC2)n1	none (no result: UBC13 polyUb, Apaf-1 inh, SENP6 inh, SENP8 block-2, SENP7 block)
COc1ccc(NC(=S)NNC(=O)c2nnn(-c3ccccc3)c2C)cc1	UBC13 polyUb 58.7 | Casp3 counter inactive | UBC13 confirm 81.9
O=C(/C=C/Nc1ccc(F)cc1)c1ccc(Oc2ncccn2)cc1	none
CN(C)CCCN(C(=O)c1ccc(C(=O)c2ccccc2)cc1)c1nc2cc3c(cc2s1)OCCO3	UBC13 polyUb 92.0 | Casp3 counter inactive | UBC13 confirm 111.5
C=CCn1c(N)c(C(=O)OCCC)c2nc3ccccc3nc21	none
CC1(Oc2ccc3ccccc3c2)CCN(Cc2ccc(OC(F)(F)F)cc2)C1 (stereo not drawn)	none (no result: UBC13 polyUb, Apaf-1 inh, SENP6 inh, SENP8 block-2, SENP7 block)
COc1ccc(C2=Nn3c(nnc3-c3ccccc3F)SC2)cc1OC1CCOC1 (stereo not drawn)	UBC13 polyUb 45.7 | Casp3 counter inactive | UBC13 confirm inactive
CCOc1ccc(Nc2nc(NCC3CCCO3)c3ccccc3n2)cc1 (stereo not drawn)	UBC13 polyUb 66 | Casp3 counter inactive | UBC13 confirm 86
CNCc1cc(Br)c(OCC(=O)Nc2ccccc2OC)c(OC)c1	UBC13 polyUb 65 | Casp3 counter inactive | UBC13 confirm 103
NC1=NC[C@H](Cc2ccccc2)N1CCCCC1CCCCC1	UBC13 polyUb 85.7, Apaf-1 inh 66.9 | Casp3 counter inactive | UBC13 confirm 80.5
COc1cc(/C=N/Nc2ccccc2[N+](=O)[O-])cc(OC)c1O	none
CCc1ccccc1NC(=O)COc1ccc2c(c1)OCO2	none
CC1=C(C(=O)N2CCCCCC2)CC(CC(=O)NC2CCCC2)C(=O)N1Cc1ccc(F)cc1 (stereo not drawn)	none (no result: UBC13 polyUb, Apaf-1 inh, SENP6 inh, SENP8 block-2, SENP7 block)
COc1ccccc1NC(=O)COc1ccc(C(=O)NCc2ccccc2)cc1OC	UBC13 polyUb 70 | Casp3 counter inactive | UBC13 confirm 75
COc1ccc(C(=O)Nc2ccc3oc(-c4cccc(F)c4)nc3c2)cc1OC	UBC13 polyUb 54.1 | Casp3 counter inactive | UBC13 confirm inactive
CCc1noc(C)c1C(=O)Nc1nc2c(C)cccc2s1	none
C[C@]12CCC3C(CC[C@H]4CCCC[C@]34C)C1CC[C@@]2(O)CNCCO (stereo partly drawn)	UBC13 polyUb 64 | Casp3 counter inactive | UBC13 confirm inactive
CC[n+]1c(/C=C/N(C)c2ccccc2)n(-c2ccccc2)c2ccc(-c3nc4ccccc4s3)cc21	UBC13 polyUb 84, Apaf-1 inh 82 | Casp3 counter inactive | UBC13 confirm 98
Cc1cc(C)cc(NC(=O)[C@H](Cc2c[nH]c3ccccc23)NC(=O)[C@@H]2Cc3ccccc3CN2)c1	none
CC(=O)NC(c1ccco1)c1cc(Cl)c2ccccc2c1O (stereo not drawn)	UBC13 polyUb 47.1 | Casp3 counter inactive | UBC13 confirm inactive
C=CCNC(=O)c1cc(Cl)cc(Cl)c1	none
CC1(C)Cc2c(sc(NC(=O)C(=O)NCC3CCCO3)c2C(N)=O)CO1 (stereo not drawn)	UBC13 polyUb 81 | Casp3 counter inactive | UBC13 confirm 106
NCc1cc2c3c(c1)CCCN3CCC2	UBC13 polyUb 53.9 | Casp3 counter inactive | UBC13 confirm inactive
Cc1cccn2c(=O)c(C=O)c(N3CCCCCC3)nc12	UBC13 polyUb 55 | Casp3 counter inactive | UBC13 confirm 64
